# Assay outcomes from PubChem.
# An excerpt weighted towards active compounds, which were near 5.5% of everything screened.
# STAT3 blocker: IL-6 driven STAT3 reporter inhibitors, primary screen, U3A cells, luciferase, luminescence, MLSCN library; IL-6 STAT3-luciferase reporter; host cell line lacks STAT1; AID 862, 2007; inhibition, % at 5.5 µM; 190,000 compounds, 0.89% hits;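 active = inhibition above the mean inhibition across all screened compounds plus 3 SD, cut at about 44% in these data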;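 note: 0% = DMSO only wells and 100% = 100 µM nifuroxazide control wells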
# STAT1 activator: STAT1 signaling activators, primary screen, cell-based, HTS, luciferase reporter; NIH 3T3 STAT1-luciferase reporter, IFN-gamma, luminescence; 100% = IFN-gamma alone, no compound; activation (% of control), % at 5.5 µM; 200,000 compounds, 2.6% hits;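 active = activation above the screen-wide mean activation plus 3 SD, cut at about 130% in these data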;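 note: raw ratio to IFN-gamma control signal so 100% means no change and 0% no light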
# HSV augment: enhancers of HSV replication in host cells, fold increase, host cell viability. maximum fold increase. AID 1956, 2009. HSV replication augmentation in cells. 220,000 compounds, 0.005% hits; in the data active = maximum fold increase above about 1.5; inconclusive = no clear call, values can overlap the other calls; tested in PC3 cells
# KCC2 mod: KCC2 cotransporter modulators, thallium flux, primary screen, cell-based, HEK293 KCC2, FluoZin-2 fluorescence, MLSMR; B-score of Tl+ flux slope (higher = more flux/activation; lower = inhibition) at 10 µM; KCC2 cells, thallium flux FluoZin-2 fluorescence; 190,000 compounds, 2.2% hits; Solute carrier family 12 member 5 (Homo sapiens), Q9H2X9;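 active = thallium flux slope and its plate-corrected score both differing from the plate sample mean at a set confidence after two filtering rounds, in either direction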;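 note: slope of fluorescence scaled to starting intensity during 10 to 20 s after thallium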
# STAT1 blocker: STAT1 signaling inhibitors, primary screen, cell-based, HTS, luciferase reporter; NIH 3T3 STAT1-luciferase reporter, IFN-gamma, luminescence; inhibition, % at 5.5 µM; 200,000 compounds, 0.35% hits; AID 920, 2007;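 active = inhibition above a set limit, the mean inhibition across all tested compounds plus 3 SD, cut at about 34% in these data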;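 note: 0% = IFN-gamma with DMSO and 100% = IFN-gamma with 300 µM nifuroxazide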
# STAT3 act: IL-6 driven STAT3 reporter potentiators, primary screen, U3A cells, luciferase, luminescence, MLSCN library; IL-6 STAT3-luciferase reporter; 100% = signal with IL-6 EC80 alone; activation (% of control), % at 5.6 µM; 190,000 compounds, 0.91% hits; AID 871, 2007;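 active = activation above the screen-wide mean of compound activation plus 3 SD, cut at about 130% in these data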;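 note: 0% = background luminescence of wells with medium and substrate only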
#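 Material: STAT3-luciferase reporter U3A cells. Controls: IL-6-treated wells, 100% activation. Read-out: % activation versus median of IL-6-stimulated wells. Probe or stimulus: IL-6 stimulus at 33 ng/mL final. Timing: compound 1 h, then IL-6 6 h at 37 °C. Signal: reporter luminescence signal.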
# KCC2 secondary: KCC2 modulators in sodium-free buffer, confirmation, cell-based, HEK293 KCC2, thallium flux, secondary assay; 3,700 compounds, 15% hits; shares compounds with KCC2 mod; FluoZin2 fluorescence; stronger effect = higher value; normalised thallium flux (F/F0 slope) at 10 µM; AID 1713, 2009;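 active = thallium flux slope above the same plate's solvent-only control mean plus 3 SD; inconclusive = the two replicate wells disagree; inactive = no significant difference from solvent-only control wells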
# KCC2 bumet counter: thallium flux persisting under bumetanide in KCC2 cells, confirmation, counter-screen for KCC2 modulator project, cell-based, HEK293 KCC2, FluoZin2, secondary assay 3; AID 1714, 2009; shares compounds with KCC2 mod; 3,700 compounds, 49% hits; HEK293-KCC2 + bumetanide/ouabain; stronger effect = higher value; normalized thallium flux at 10 µM;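 active = thallium entry rate above the same plate's blocked-transporter control wells by more than 3 SD; inconclusive = the two repeat wells disagree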;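 note: raw slope of fluorescence over initial fluorescence between 10 and 20 s after thallium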
# KCC2 secondary2: KCC2 modulators without ouabain present, confirmation, cell-based, HEK293 KCC2, thallium flux, FluoZin2, secondary assay 2. AID 1715, 2009. thallium flux FluoZin2 fluorescence; actives lie on both sides; F/F0 rise rate, 10–20 s post-thallium. normalized thallium flux at 10 µM. 3,700 compounds, 23% hits. shares compounds with KCC2 mod;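 active = thallium flux slope more than 3 SD above or below the plate's solvent-only control mean, mostly below; inconclusive = the two repeat wells disagreed; inactive = no significant shift from solvent-only controls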;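 note: raw slope with 0.1% DMSO as baseline and bumetanide as block control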
# HEK counter1: thallium flux modulation in parental HEK cells, confirmation, counter-screen for KCC2 modulator project, cell-based, counterscreen 1; shares compounds with KCC2 mod; HEK293 parental cells, thallium flux FluoZin2, ouabain; baseline-ratio fluorescence slope, 10–20 s after thallium; thallium flux rate (normalised fluorescence) at 10 µM; 3,700 compounds, 46% hits; AID 1716, 2009;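 active = thallium flux rate significantly above the same plate's solvent-only control wells, beyond their mean plus 3 SD; inconclusive = the two replicate wells gave conflicting results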
# KCC2 ouabain: KCC2 inhibitors and activators, ouabain retest, confirmation, HEK-KCC2 cells; shares compounds with KCC2 mod; HEK293-KCC2, thallium flux FluoZin2 fluorescence; bidirectional: low = inhibitor, high = activator; raw Tl+ flux slope (below DMSO = inhibition, above = activation) at 10 µM; 3,700 compounds, 48% hits; AID 1717, 2009;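 active = thallium flux slope beyond 3 SD from same-plate DMSO control mean in most replicates, usually higher, sometimes lower; inconclusive = repeat tests gave conflicting results; inactive = no significant difference from controls in most replicates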;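 note: slope of initial-normalized fluorescence between seconds 10 and 20 after thallium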
# HEK293 Tl flux2: native HEK Tl+ uptake effects, second counter-screen – HEK cells, counterscreen 2, counter-screen for KCC2 modulator project, confirmation. thallium flux slope at 10 µM. 3,700 compounds, 33% hits. shares compounds with KCC2 mod. AID 1718, 2009. HEK293 parental, thallium flux FluoZin-2 fluorescence slope;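 active = thallium flux slope above the same plate's solvent-control mean plus 3 SD in both duplicate wells; inconclusive = duplicate wells that disagreed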;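 note: run without ouabain in cells lacking the KCC2 cotransporter; slope of fluorescence scaled to its starting value between 10 and 20 s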
# * hit, by the source's call; i = inactive; ? = inconclusive; / = no result shown.
SMILES,STAT3 blocker,STAT1 activator,HSV augment,KCC2 mod,STAT1 blocker,STAT3 act,KCC2 secondary,KCC2 bumet counter,KCC2 secondary2,HEK counter1,KCC2 ouabain,HEK293 Tl flux2
CCC(C)(C)n1nnnc1C(c1ccc(O)c(OC)c1)N1CCN(c2nc3ccccc3s2)CC1 (centres undefined),2,106,i,-4.3*,-5,104,0.008,0.0047,0.023*,0.007,0.016*,0.01
Cc1cccc(-c2n[nH]c(=S)n2/N=C/c2ccc(C)s2)c1,-4,106,i,13*,-6,101,0.011,0.031*,0.033,0.016*,0.028,0.012*
O=C(NCc1cccnc1)c1ccc(COc2ccc(Cl)cc2Cl)o1,-13,91,i,-4.4*,9,118,0.0098,0.0072,0.029*,0.0036,0.015*,0.011
COc1cccc(C(=O)Nc2nnc(-c3cccs3)o2)c1,11,114,i,5.3*,-15,98,0.0065,0.023*,0.034,0.018*,0.029*,0.016*
Cc1ccc(Nc2ccc(S(=O)(=O)N3CCOCC3)cc2[N+](=O)[O-])cc1C,-13,101,i,-0.86,-1,107,/,/,/,/,/,/
Cc1c(C(=O)O)sc(=S)n1CCOc1ccccc1,-13,104,i,/,-4,116,0.0072,0.005,0.024*,0.0066,0.015*,0.01
O=C(c1cnn2cccnc12)N1CCN(Cc2ccc3c(c2)OCO3)CC1,6,100,i,0.27,0,99,/,/,/,/,/,/
CN1CCN(S(=O)(=O)c2cccc(C(=O)Nc3nc(-c4ccccc4)cs3)c2)CC1,-8,80,/,-3*,22,112,0.018,0.0044,0.027,?,0.014,0.01
Cc1cccc(C(=O)Nc2cccc(C(=O)N3CCOCC3)c2)c1,-10,96,i,4.3*,5,108,0.017,0.0047,0.032,0.0078,0.018,0.01
O=C(COC(=O)C1CC2C=CC1C2)Nc1cccc(S(=O)(=O)N2CCCCCC2)c1 (centres undefined),31,101,i,-0.92,-1,76,/,/,/,/,/,/
S=C(Nc1ccccc1)Nc1ccccc1Br,/,/,i,1.5,/,/,/,/,/,/,/,/
CCN(CC(=O)Nc1cccc(OC)c1)c1ncnc2sc(C)c(C)c12,15,93,i,-2.4,8,88,/,/,/,/,/,/
O=c1[nH]c(Nc2ccc3c(c2)OCCO3)nnc1Cc1ccc(Cl)cc1,-6,97,i,-0.043,3,108,/,/,/,/,/,/
Cc1cc(NC(=O)CC#N)n(-c2ccccc2)n1,12,98,i,-0.049,2,97,/,/,/,/,/,/
CCOc1ccccc1NC(=O)CSc1nccn1-c1ccccc1,-1,103,/,-4.8*,-4,107,0.017,?,0.025*,0.0046*,0.013*,0.0071*
O=C(Nc1nc(-c2ccccc2)cs1)c1ccccc1NS(=O)(=O)c1ccc(F)cc1,41,73,i,-6.5*,30,69,0.0058,?,0.017*,?,0.0096*,0.0097
CCOc1ccc(C2C(C(=O)c3cccs3)=C(O)C(=O)N2Cc2cccnc2)cc1OC (centres undefined),18,118,i,0.038,-19,91,/,/,/,/,/,/
CCn1c(SCC(=O)N2CCN(c3ccccc3)CC2)nc2c(c1=O)SC(C)C2 (centres undefined),16,85,i,-3.1*,17,91,0.0049,0.0041,?,0.0051*,0.014*,0.0084*
NC(=O)COC(=O)c1cc(=O)[nH]c2ccccc12,/,/,i,-0.048,/,/,/,/,/,/,/,/
CC(C)n1nc(C(=O)Nc2nc3ccccc3[nH]2)c2ccccc2c1=O,26,96,i,-4*,4,81,0.015,0.0037,0.025*,?,0.014,0.0088
CCOC(=O)C(O)(CC(=O)c1ccc(OC)cc1)C(F)(F)F (centres undefined),-18,111,i,0.61,-6,118,/,/,/,/,/,/
CCCN(CCC)CC(O)CN1C(=O)N(CN2C(=O)N(CC(O)CN(CCC)CCC)C(=O)C2(C)C)C(C)(C)C1=O (centres undefined),6,106,i,-0.3,-7,97,/,/,/,/,/,/
COC(=O)c1cc(N=Nc2c(C)[nH]c3ccccc23)cc(C(=O)OC)c1,/,/,i,-0.51,/,/,/,/,/,/,/,/
Cn1cc(S(=O)(=O)N2CCc3ccccc3C2)c(=O)n(C)c1=O,2,101,i,-3.4*,-1,106,0.01,?,0.033,0.0078,0.022,0.01
Cc1ccc2cccc(OCC(=O)Nc3ccc4c(c3)OCO4)c2n1,20,102,i,-5.9*,-3,87,?,0.006,0.029,0.0062,0.014*,0.01
Cc1cccc(C(=O)Nc2nnc(-c3cccnc3)o2)c1,0,102,i,4.6*,-4,101,0.0059,0.0093*,0.03,0.0099*,0.02,?
